Active and inactive are the calls of the source. The calls are words filed in the database; no cut-off is given here.
Legend:
Nucleic Acid [1] = experiment: Binding affinity to Escherichia coli pBR322 assessed as DNA interstand cross link at 0.5 mM after 6 mins by agarose gel electrophoresis in presence of 20 equiv of Et3P; type: nucleic-acid assay
[2] = Activation of the compound assessed as half life at 40 Equiv of Et3P by HPLC and TLC method; type: physicochemical
Method in brief: (§1)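 Mitomycin at 0.03 mM final in buffered methanolic solution (0.1 M Tris-HCl, effective 'pH' 7.4), 25 °C, with added nucleophile (final 0.06–1.5 mM). Followed by UV–vis (200–600 nm) at ~373 nm, with mitosene products at ~313 nm, for more than two half-lives. Runs in duplicate and averaged. End-point 'pH' checked, mixtures analysed by HPLC and TLC against authentic samples.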

[3] = Activation of the compound assessed as half life at 20 Equiv of Et3P by HPLC and TLC method; type: physicochemical; method in brief: as §1
[4] = Stability of the compound at 20 Equiv of glutathione measured after 3 days by HPLC and TLC method; type: physicochemical; details: read-out: Stability; method in brief: as §1
[5] = Stability of the compound at 10 Equiv of Et3P after 3 days by HPLC and TLC method; type: physicochemical; details: read-out: Stability; method in brief: as §1
Nucleic Acid [6] = experiment: Binding affinity to Escherichia coli pBR322 assessed as DNA interstand cross link at 0.1 mM after 2 hrs by agarose gel electrophoresis in presence of 5 equiv of L-ditiothreitol; type: nucleic-acid assay
Method in brief: (§2)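 EcoRI-linearized pBR322 plasmid DNA, deaerated with N2 for 15 min. Mitomycin (0.1–0.2 mM final, from 5 mM DMSO stock) and nucleophile (Et3P, L-DTT or GSH, 5 equiv, 0.5 mM final) added, then incubated 2 h at room temperature. Concentration scan with Et3P over […]. DNA extracted with phenol/chloroform and ethanol-precipitated, run on denaturing 1.2% alkaline agarose gel (40 mM NaOH, 1 mM EDTA), neutralised, stained, bands quantified.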

[7] = Stability of the compound at 50 Equiv of Et3P after 3 days by HPLC and TLC method; type: physicochemical; details: read-out: Stability; method in brief: as §1
[8] = Stability of the compound at 10 Equiv of L-ditiothreitol after 5 days by HPLC and TLC method; type: physicochemical; details: read-out: Stability; method in brief: as §1
[9] = Stability of the compound at 20 Equiv of L-ditiothreitol after 5 days by HPLC and TLC method; type: physicochemical; details: read-out: Stability; method in brief: as §1
[10] = Stability of the compound at 20 Equiv of Et3P after 3 days by HPLC and TLC method; type: physicochemical; details: read-out: Stability; method in brief: as §1
Nucleic Acid [11] = experiment: Binding affinity to Escherichia coli pBR322 assessed as DNA interstand cross link at 0.1 mM after 2 hrs by agarose gel electrophoresis in presence of 5 equiv glutathione; type: nucleic-acid assay; method in brief: as §2
[12] = Stability of the compound measured after 5 days by HPLC and TLC method; type: physicochemical; details: read-out: Stability
Method in brief: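 Mitomycin at 0.03 mM final in buffered methanolic solution (0.1 M Tris-HCl, effective 'pH' 7.4), 25 °C, […]. Followed by UV–vis (200–600 nm) at ~373 nm. Runs in duplicate and averaged. HPLC and TLC analysis at the end.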

Nucleic Acid [13] = experiment: Binding affinity to Escherichia coli pBR322 assessed as DNA interstand cross link at 0.1 mM after 2 hrs by agarose gel electrophoresis in presence of 5 equiv of Et3P; type: nucleic-acid assay; method in brief: as §2
Nucleic Acid [14] = experiment: Binding affinity to Escherichia coli pBR322 assessed as DNA interstand cross link at 0.2 mM after 2 hrs by agarose gel electrophoresis in presence of 5 equiv of L-ditiothreitol; type: nucleic-acid assay
Method in brief: (§3)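 EcoRI-linearized pBR322 plasmid DNA, N2-deaerated 15 min, mitomycin added from DMSO stock (final 0.1–0.2 mM) with nucleophile (GSH, Et3P or L-DTT, 5 equiv) from DMSO stock; incubated room temperature 2 h. DNA phenol/CHCl3-extracted, EtOH-precipitated, resuspended in 10 mM Tris/1 mM EDTA pH 8.0. Run on denaturing 1.2% alkaline agarose gel (40 mM NaOH, 1 mM EDTA), neutralized, stained, bands quantified.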

Nucleic Acid [15] = experiment: Binding affinity to Escherichia coli pBR322 assessed as DNA interstand cross link at 0.2 mM after 2 hrs by agarose gel electrophoresis in presence of 5 equiv glutathione; type: nucleic-acid assay; method in brief: as §3
Nucleic Acid [16] = experiment: Binding affinity to Escherichia coli pBR322 assessed as DNA interstand cross link at 0.2 mM after 2 hrs by agarose gel electrophoresis in presence of 5 equiv of Et3P; type: nucleic-acid assay; method in brief: as §3
[17] = Activation of the compound assessed as half life at 5 Equiv of Et3P by HPLC and TLC method; type: physicochemical; method in brief: as §1
[18] = Stability of the compound at 2 Equiv of Et3P measured after 5 days by HPLC and TLC method; type: physicochemical; details: read-out: Stability; method in brief: as §1
[19] = Stability of the compound at 10 Equiv of L-ditiothreitol after 3 days by HPLC and TLC method; type: physicochemical; details: read-out: Stability; method in brief: as §1
Nucleic Acid [20] = experiment: Binding affinity to Escherichia coli pBR322 assessed as DNA interstand cross link at 0.05 to 0.25 mM after 2 hrs by agarose gel electrophoresis in presence of 5 equiv of Et3P; type: nucleic-acid assay; method in brief: as §2
[21] = Activation of the compound assessed as half life at 10 Equiv of Et3P by HPLC and TLC method; type: physicochemical; method in brief: as §1
[22] = Stability of the compound at 20 Equiv L-ditiothreitol measured after 3 days by HPLC and TLC method; type: physicochemical; details: read-out: Stability; method in brief: as §1
[23] = Activation of the compound assessed as half life at 50 Equiv of Et3P by HPLC and TLC method; type: physicochemical; method in brief: as §1

Row | Compound | half-life [3] | remaining at 72 h [4] | Activity (Nucleic Acid [6]) | Activity (Nucleic Acid [11]) | remaining at 120 h [12] | Activity (Nucleic Acid [13]) | half-life [21] | further results
1 | CO[C@@]12[C@H](OC(N)=O)C3=C(C(=O)C(C)=C(NCC4CCCCC(CNC5=C(C)C(=O)C6=C(C5=O)[C@@H](OC(N)=O)[C@@]5(OC)[C@H]7N[C@H]7CN65)SSC(CNC5=C(C)C(=O)C6=C(C5=O)[C@@H](OC(N)=O)[C@@]5(OC)[C@H]7N[C@H]7CN65)CCCCC(CNC5=C(C)C(=O)C6=C(C5=O)[C@@H](OC(N)=O)[C@@]5(OC)[C@H]7N[C@H]7CN65)SS4)C3=O)N1C[C@@H]1N[C@@H]12 (stereo partly drawn) | 1.99 h | – | – | – | – | – | – | Activity (Nucleic Acid [1]): 35%; half-life [2]: 1.01 h
2 | CO[C@@]12[C@H](COC(N)=O)C3=C(C(=O)C(C)=C(NCC(O)CCCCC(O)CNC4=C(C)C(=O)C5=C(C4=O)[C@@H](COC(N)=O)[C@@]4(OC)[C@H]6N[C@H]6CN54)C3=O)N1C[C@@H]1N[C@@H]12 (mixture of isomers) | – | < 10% | 6% | 7% | < 10% | 4% | – | remaining at 72 h [5]: < 10%; remaining at 72 h [7]: < 10%; remaining at 120 h [8]: < 10%; remaining at 120 h [9]: < 10%; remaining at 72 h [10]: < 10%
3 | CO[C@@]12[C@H](COC(N)=O)C3=C(C(=O)C(C)=C(N)C3=O)N1C[C@@H]1N[C@@H]12 | – | – | – | – | – | – | – | Activity (Nucleic Acid [14]): 2%; Activity (Nucleic Acid [15]): 2%; Activity (Nucleic Acid [16]): 3%
4 | CO[C@@]12[C@H](COC(N)=O)C3=C(C(=O)C(C)=C(NCC4CCCCC(CNC5=C(C)C(=O)C6=C(C5=O)[C@@H](COC(N)=O)[C@@]5(OC)[C@H]7N[C@H]7CN65)SS4)C3=O)N1C[C@@H]1N[C@@H]12 (mixture of isomers) | 1.2 h | < 10% | 95% | 21% | < 10% | 94% | 1.92 h | half-life [17]: 5.52 h; remaining at 120 h [18]: < 10%; remaining at 72 h [19]: < 10%; Activity (Nucleic Acid [20]): Active; remaining at 72 h [22]: < 10%; half-life [23]: 0.48 h
5 | CO[C@@]12[C@H](COC(N)=O)C3=C(C(=O)C(C)=C(NC[C@H]4CC[C@@H](CNC5=C(C)C(=O)C6=C(C5=O)[C@@H](COC(N)=O)[C@@]5(OC)[C@H]7N[C@H]7CN65)SS4)C3=O)N1C[C@@H]1N[C@@H]12 | 3.12 h | – | 77% | – | – | 83% | 6.24 h | –

Source: ChEMBL document CHEMBL1817652, “Synthesis and mechanistic studies of a mitomycin dimer containing an eight-membered cyclic disulfide” (Bioorg Med Chem, 2011)
